Reference: ChEMBL document CHEMBL4138045 (Medchemcomm, 2017)
Active and inactive are the calls of the source. No cut-off for these calls is given here.

Experiments:
[1] = molecular target: Mu-type opioid receptor (Mus musculus) (UniProt P42866); test: Agonist activity at mouse MOR expressed in CHO cell membranes assessed as induction of [35S]GTPgammaS binding after 90 mins by scintillation spectroscopy relative to DAMGO; type: functional
[2] = molecular target: Kappa-type opioid receptor (Mus musculus) (UniProt P33534); test: Agonist activity at mouse KOR expressed in CHO cell membranes assessed as induction of [35S]GTPgammaS binding after 90 mins by scintillation spectroscopy relative to U50488H; type: functional
Mu-type opioid receptor [3] = molecular target: T1, Mu-type opioid receptor (Mus musculus, UniProt P42866); test: Displacement of [125I]BNtxA from mouse MOR expressed in CHO cell membranes after 90 mins by filter binding assay
In short: (§1)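 Competition binding with [125I]BNtxA (0.1 nM) in membranes of CHO cells expressing mouse MOR, DOR or KOR. Protein 10-20 μg mL-1, 90 min incubation. Ki obtained by nonlinear regression. At least 3 assays, mean ± SEM.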

[4] = molecular target: T2, Kappa-type opioid receptor (Mus musculus, UniProt P33534); test: Displacement of [125I]BNtxA from mouse KOR expressed in CHO cell membranes after 90 mins by filter binding assay; in short: as §1
[5] = molecular target: Delta-type opioid receptor (Mus musculus, UniProt P32300); test: Displacement of [125I]BNtxA from mouse DOR expressed in CHO cell membranes after 90 mins by filter binding assay; in short: as §1
Mus musculus [6] = organism: Mus musculus; test: Selectivity ratio of Ki for mouse KOR to Ki for mouse MOR
Mus musculus [7] = organism: Mus musculus; test: Selectivity ratio of Ki for mouse DOR to Ki for mouse MOR
Mu-type opioid receptor [8] = molecular target: T1, Mu-type opioid receptor; test: Agonist activity at mouse MOR expressed in CHO cell membranes assessed as induction of [35S]GTPgammaS binding after 90 mins by scintillation spectroscopy; type: functional
In short: (§2)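 Agonist-stimulated [35S]GTPγS binding in membranes from opioid receptor-transfected cells. Membrane protein 50 µg mL-1, 90 min incubation. Potency taken as EC50. Three separate assays, each in triplicate, reported as mean ± SEM.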

Mus musculus [9] = test: Antinociceptive activity in CD1 mouse at 30 mg/kg, sc after 30 mins by radiant heat tail flick method relative to control; type: functional
In short: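 CD1 mice (n = 10) dosed sc at 30 mg kg-1. Radiant heat tail-flick tested 30 min after injection. Values given as mean ± SEM percent antinociception.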

Mus musculus [10] = test: Antinociceptive activity in CD1 mouse at 30 mg/kg, sc after >24 hrs by radiant heat tail flick method; type: functional, organism-based
In short: (§3)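 Time course in CD1 mice (n = 10) after sc dosing at 30 mg kg-1, measured by radiant heat tail flick. Two independent determinations.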

Mus musculus [11] = test: Antinociceptive activity in CD1 mouse at 7.5 ug, icv after >24 hrs by radiant heat tail flick method; type: functional, organism-based
In short: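 Time course in CD1 mice (n = 10) after icv administration of 7.5 µg, measured by tail flick. Two independent determinations.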

Mus musculus [12] = test: Antinociceptive activity in icv dosed CD1 mouse after 15 mins by radiant heat tail flick method; type: functional
In short: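 Compounds given intracerebroventricularly to groups of mice (n = 5) as cumulative doses. Tail-flick tested 15 min later, at peak effect, to build the dose-response curve and ED50. Two independent determinations.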

Mus musculus [13] = test: Antinociceptive activity in CD1 mouse at 30 mg/kg, sc after 30 mins in presence of MOR antagonist beta-FNA by radiant heat tail flick method; type: functional, organism-based
In short: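 CD1 mice (n = 10) given compound at 30 mg kg-1 sc, with or without β-funaltrexamine (40 mg kg-1 sc) 24 h before agonist. Tail-flick tested 30 min after the agonist.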

Mus musculus [14] = test: Antinociceptive activity in CD1 mouse at 30 mg/kg, sc after 3 hrs by radiant heat tail flick method; type: functional, organism-based; in short: as §3
[15] = molecular target: T2, Kappa-type opioid receptor; test: Agonist activity at mouse KOR expressed in CHO cell membranes assessed as induction of [35S]GTPgammaS binding after 90 mins by scintillation spectroscopy; type: functional; in short: as §2

T1 sequence (P42866 whole entry): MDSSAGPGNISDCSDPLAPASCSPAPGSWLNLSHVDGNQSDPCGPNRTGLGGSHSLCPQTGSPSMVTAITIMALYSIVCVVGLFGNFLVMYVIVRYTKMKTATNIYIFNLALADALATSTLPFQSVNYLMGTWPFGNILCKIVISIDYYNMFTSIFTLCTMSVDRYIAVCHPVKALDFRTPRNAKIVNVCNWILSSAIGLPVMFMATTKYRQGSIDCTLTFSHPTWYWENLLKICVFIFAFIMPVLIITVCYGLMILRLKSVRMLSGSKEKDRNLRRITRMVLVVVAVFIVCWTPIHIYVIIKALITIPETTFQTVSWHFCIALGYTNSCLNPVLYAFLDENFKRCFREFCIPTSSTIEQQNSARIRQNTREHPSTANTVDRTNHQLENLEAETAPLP
Mu-type opioid receptor (Mus musculus), sequence (P42866 whole entry): as above
Delta-type opioid receptor, sequence (P32300 whole entry): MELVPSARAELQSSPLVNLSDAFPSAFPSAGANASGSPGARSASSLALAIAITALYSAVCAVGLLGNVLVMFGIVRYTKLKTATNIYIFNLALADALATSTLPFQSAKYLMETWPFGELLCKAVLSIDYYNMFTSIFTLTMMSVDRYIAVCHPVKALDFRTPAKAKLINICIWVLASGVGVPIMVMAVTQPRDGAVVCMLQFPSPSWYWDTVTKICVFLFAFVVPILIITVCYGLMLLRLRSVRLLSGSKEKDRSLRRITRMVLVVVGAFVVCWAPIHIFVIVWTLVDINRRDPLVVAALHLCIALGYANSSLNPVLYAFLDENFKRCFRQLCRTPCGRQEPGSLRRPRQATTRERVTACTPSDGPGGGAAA
T2 sequence (P33534 whole entry): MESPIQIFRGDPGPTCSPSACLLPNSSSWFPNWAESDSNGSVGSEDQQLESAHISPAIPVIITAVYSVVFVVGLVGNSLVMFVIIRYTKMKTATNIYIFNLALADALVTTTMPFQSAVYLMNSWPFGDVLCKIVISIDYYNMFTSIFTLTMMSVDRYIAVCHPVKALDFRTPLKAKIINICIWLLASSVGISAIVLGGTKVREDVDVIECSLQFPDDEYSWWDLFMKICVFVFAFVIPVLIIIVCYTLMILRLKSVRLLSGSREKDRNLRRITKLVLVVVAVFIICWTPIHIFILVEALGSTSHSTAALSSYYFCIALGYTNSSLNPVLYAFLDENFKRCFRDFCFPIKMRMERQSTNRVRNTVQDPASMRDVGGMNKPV
Kappa-type opioid receptor (Mus musculus), sequence (P33534 whole entry): as above

CN1CC[C@]23c4c5ccc(O)c4O[C@H]2[C@H](NC(=O)/C=C/c2ccccc2)C=C[C@H]3[C@H]1C5
Emax [1]: 95.3%
Emax [2]: 106%

CN1CC[C@]23c4c5ccc(O)c4O[C@H]2[C@@H](NC(=O)c2ccncc2)CC[C@@]3(O)[C@H]1C5
Ki (Mu-type opioid receptor [3]): 0.00702 µM
Ki [4]: > 0.1 µM
Ki [5]: 0.173 µM
Ratio Ki (Mus musculus [6]): > 14.2
Ratio Ki (Mus musculus [7]): 24.7
EC50 (Mu-type opioid receptor [8]): 0.0264 µM
Emax [1]: 115%

COc1ccc2c3c1O[C@H]1[C@@H](NC(=O)c4ccncc4)C=C[C@H]4[C@@H](C2)N(C)CC[C@@]341
Ki (Mu-type opioid receptor [3]): 0.0406 µM
Ki [4]: > 0.1 µM
Ki [5]: 0.424 µM
Ratio Ki (Mus musculus [6]): > 2.5
Ratio Ki (Mus musculus [7]): 10.4

CN1CC[C@]23c4c5ccc(O)c4O[C@H]2[C@@H](NC(=O)c2ccncc2)CC[C@H]3[C@H]1C5
Ki (Mu-type opioid receptor [3]): 0.00373 µM
Ki [4]: > 0.1 µM
Ki [5]: 0.198 µM
Ratio Ki (Mus musculus [6]): > 26.8
Ratio Ki (Mus musculus [7]): 53.2
EC50 (Mu-type opioid receptor [8]): 0.00816 µM
Emax [1]: 115%
MPE (Mus musculus [9]): 78%
Activity (Mus musculus [10]): Active
Activity (Mus musculus [11]): Active
ED50 (Mus musculus [12]): 0.7 µg
Activity (Mus musculus [13]): inactive

CN1CC[C@]23c4c5ccc(O)c4O[C@H]2[C@@H](NC(=O)c2cccnc2)CC[C@@]3(O)[C@H]1C5
Ki (Mu-type opioid receptor [3]): 0.00691 µM
Ki [4]: > 0.1 µM
Ki [5]: 0.104 µM
Ratio Ki (Mus musculus [6]): > 14.5
Ratio Ki (Mus musculus [7]): 15
EC50 (Mu-type opioid receptor [8]): 0.0257 µM
Emax [1]: 121%

CN1CC[C@]23c4c5ccc(O)c4O[C@H]2[C@@H](O)C=C[C@H]3[C@H]1C5 [MORPHINE]
Activity (Mus musculus [14]): Active
ED50 (Mus musculus [12]): 0.53 µg

CN1CC[C@]23c4c5ccc(O)c4O[C@H]2[C@@H](NC(=O)c2ccncc2)C=C[C@H]3[C@H]1C5
Ki (Mu-type opioid receptor [3]): 0.002 µM
Ki [4]: 0.0779 µM
Ki [5]: 0.065 µM
Ratio Ki (Mus musculus [6]): 39
Ratio Ki (Mus musculus [7]): 32.5
EC50 (Mu-type opioid receptor [8]): 0.00462 µM
Emax [1]: 114%
MPE (Mus musculus [9]): 38%
ED50 (Mus musculus [12]): 2 µg

CN1CC[C@]23c4c5ccc(O)c4O[C@H]2[C@@H](NC(=O)c2cccnc2)C=C[C@H]3[C@H]1C5
Ki (Mu-type opioid receptor [3]): 0.00125 µM
Ki [4]: 0.019 µM
Ki [5]: 0.0344 µM
Ratio Ki (Mus musculus [6]): 15.2
Ratio Ki (Mus musculus [7]): 27.5
EC50 (Mu-type opioid receptor [8]): 0.00283 µM
Emax [1]: 114%
EC50 [15]: 0.0588 µM
Emax [2]: 87.9%
MPE (Mus musculus [9]): 35%
ED50 (Mus musculus [12]): 0.51 µg

CN1CC[C@]23c4c5ccc(O)c4O[C@H]2[C@@H](NC(=O)c2cccnc2)CC[C@H]3[C@H]1C5
Ki (Mu-type opioid receptor [3]): 0.00329 µM
Ki [4]: 0.119 µM
Ki [5]: 0.13 µM
Ratio Ki (Mus musculus [6]): 36.2
Ratio Ki (Mus musculus [7]): 39.6
EC50 (Mu-type opioid receptor [8]): 0.00798 µM
Emax [1]: 117%
MPE (Mus musculus [9]): 83%
Activity (Mus musculus [10]): Active
Activity (Mus musculus [11]): Active
ED50 (Mus musculus [12]): 1.8 µg
Activity (Mus musculus [13]): inactive
